Data: ChEMBL document CHEMBL2321722 (J Med Chem, 2013)

Tests used:
[1] = Lipophilicity, log D of the compound; assay type: physicochemical; settings: octanol/water
[2] = Dissociation constant, pKa of the compound at basic pH by pressure-assisted capillary electrophoresis; assay type: physicochemical
Procedure, shortened: (§1)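 Ionization constants from a high-throughput screen using pressure-assisted capillary electrophoresis with mass spectrometry detection; stated accuracy ±0.2 pKa units.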

[3] = Dissociation constant, pKa of the compound at acidic pH by pressure-assisted capillary electrophoresis; assay type: physicochemical; procedure, shortened: as §1
Plasminogen [4] = biological target: T1, Plasminogen (Homo sapiens, UniProt P00747); assay: Inhibition of human Glu-plasminogen/fibrinogen interaction in HEPES buffer assessed as inhibition of lysis of thrombin-induced clot preincubated for 15 mins prior to thrombin addition measured for 15 hrs by clot-lysis buffer assay
Plasminogen [5] = biological target: T1, Plasminogen; assay: Inhibition of plasminogen/fibrinogen interaction in pooled citreated human platelet-poor plasma assessed as inhibition of lysis of CaCl2/t-PA-induced clot by microtiter plate analysis; assay type: cell-free
[6] = Apparent permeability from apical to basolateral side in human Caco2 cells at pH 6.5 by LC/MS analysis; assay type: ADME, cell-based; settings: Caco-2, pH 6.5

T1 sequence (P00747 97-580 limits assumed): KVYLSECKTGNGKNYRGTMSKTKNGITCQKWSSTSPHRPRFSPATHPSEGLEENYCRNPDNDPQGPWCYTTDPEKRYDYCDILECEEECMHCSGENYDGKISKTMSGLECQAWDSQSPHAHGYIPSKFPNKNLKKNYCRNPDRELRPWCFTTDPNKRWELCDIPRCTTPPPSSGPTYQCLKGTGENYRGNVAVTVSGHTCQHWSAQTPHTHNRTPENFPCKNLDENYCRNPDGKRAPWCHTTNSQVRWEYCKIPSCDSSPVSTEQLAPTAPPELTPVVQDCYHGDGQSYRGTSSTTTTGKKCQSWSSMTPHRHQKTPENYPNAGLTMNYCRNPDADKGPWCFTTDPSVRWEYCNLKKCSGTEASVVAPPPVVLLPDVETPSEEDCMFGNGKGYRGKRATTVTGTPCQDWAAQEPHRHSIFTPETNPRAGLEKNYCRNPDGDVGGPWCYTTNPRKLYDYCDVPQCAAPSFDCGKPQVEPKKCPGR
T1 sequence (P00747 581-810 limits assumed): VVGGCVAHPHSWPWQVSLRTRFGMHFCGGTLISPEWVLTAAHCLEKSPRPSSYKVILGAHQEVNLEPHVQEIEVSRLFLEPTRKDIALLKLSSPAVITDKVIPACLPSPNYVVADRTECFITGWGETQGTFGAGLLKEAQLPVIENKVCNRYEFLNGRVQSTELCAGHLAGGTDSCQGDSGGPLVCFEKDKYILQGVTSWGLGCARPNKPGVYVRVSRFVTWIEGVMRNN

Row | Papp A→B [6] [×10⁻⁶ cm/s] | SMILES | logD [1] | pKa [2] | pKa [3] | IC50 (Plasminogen [4]) [µM] | IC50 (Plasminogen [5]) [µM]
1 |  | Oc1cc(C2CCNCC2)on1 | < 0 | 10.5 | 4 |  | 
2 |  | C1CC(c2nnn[nH]2)CCN1 |  | 10.7 | 4.3 | > 100 | > 100
3 | 7.83 | NC[C@H]1CC[C@H](C(=O)O)CC1 [TRANEXAMIC ACID] |  | 9.7 | 4.1 |  | 
